Test results as given in ChEMBL document CHEMBL2331153, “Structural investigation and biological activity of sesquiterpene lactones from the traditional Chinese herb Inula racemosa” (J Nat Prod, 2013).
Converted amounts (≈) assume the structure as drawn. One block for each compound: values may come before it. The source made the active and inactive calls. No cut-off for these calls is given here.

Experiments:
Format in all cases: functional, cell-based
A549 = assay: Antiproliferative activity against human A549 cells assessed as inhibition of cell proliferation after 72 hrs by CCK8 assay; conditions: A549, 72 h
In short: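 A549 cells grown in RPMI 1640 with 10% FBS and penicillin/streptomycin at 37 °C, 5% CO2. Cells adhered overnight, then treated with compound for 72 h. CCK-8 added for 2 h at 37 °C, absorbance read at 450 nm. Mitomycin served as positive control. Run in duplicate.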

HepG2 = assay: Antiproliferative activity against human HepG2 cells assessed as inhibition of cell proliferation after 72 hrs by CCK8 assay; conditions: HepG2, 72 h
In short: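 HepG2 cells maintained in DMEM with 10% FBS and penicillin/streptomycin at 37 °C, 5% CO2. After overnight adherence, compound exposure lasted 72 h. Viable cells detected with CCK-8 (2 h incubation) by absorbance at 450 nm. Positive control was mitomycin. Assays in duplicate.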

HT-1080 = assay: Antiproliferative activity against human HT1080 cells assessed as inhibition of cell proliferation after 72 hrs by CCK8 assay; conditions: HT-1080, 72 h
In short: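 HT1080 fibrosarcoma cells cultured in alpha-MEM with 10% FBS and penicillin/streptomycin, 37 °C, 5% CO2. Seeded, allowed to adhere overnight, then incubated with compound for 72 h. CCK-8 added for 2 h, then A450 read. Mitomycin was the positive control. Duplicate experiments.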

HUVEC [1] = assay: Antiangiogenic activity against human HUVEC assessed as inhibition of endothelial cell tube formation at 1 ug/ml after 22 hrs by Matrigel assay
In short: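 HUVECs (passages 2–6) seeded at 25 000 cells/well onto a Matrigel layer and exposed to compound for 22 h; images taken 22 h after plating at ×40. Capillary tube formation scored as total length of capillary structures in two representative fields per experiment. Colchicine served as positive control.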

HUVEC [2] = assay: Antiproliferative activity against human HUVEC assessed as inhibition of cell proliferation after 72 hrs by CCK8 assay
In short: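 HUVECs at passages 2–6 grown in endothelial cell medium with 0.03 mg/mL endothelial cell growth supplement, 10% FBS, 0.1 mg/mL heparin and penicillin/streptomycin. Cells adhered overnight, then compound added for 72 h at 37 °C, 5% CO2. CCK-8 added for 2 h and absorbance read at 450 nm. Mitomycin positive control; duplicates.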

Structure (SMILES): C=C1C(=O)O[C@@H]2C[C@@]3(C)CC[C@@H](O)C(=C)[C@@H]3C[C@H]12 [ISOTELEKIN]
- IC50 (A549): 1.47 µg/mL (≈ 5.92 µM)
- IC50 (HepG2): 4.19 µg/mL (≈ 16.9 µM)
- IC50 (HT-1080): 2.44 µg/mL (≈ 9.83 µM)

Structure (SMILES): C=C1CCC[C@]2(C)C[C@H]3OC(=O)[C@@H](C)[C@H]3C[C@@H]12 [DIHYDROISOALANTOLACTONE]
- IC50 (A549): > 50 µg/mL
- IC50 (HepG2): > 50 µg/mL
- IC50 (HT-1080): > 50 µg/mL

Structure (SMILES): C[C@@H]1C(=O)O[C@@H]2C[C@@]3(C)CCC[C@H](C)C3=C[C@]12O [RACEMOSALACTONE C]
- IC50 (A549): 27.8 µg/mL (≈ 111 µM)
- IC50 (HepG2): > 50 µg/mL
- IC50 (HT-1080): > 50 µg/mL

Structure (SMILES): C=C1C(=O)O[C@@H]2C[C@@]3(C)CCCC(C)=C3C[C@H]12 [ALLOALANTOLACTONE]
- IC50 (A549): 2.67 µg/mL (≈ 11.5 µM)
- IC50 (HepG2): 3.57 µg/mL (≈ 15.4 µM)
- IC50 (HT-1080): 3.87 µg/mL (≈ 16.7 µM)

Structure (SMILES): C=C1C(=O)O[C@@H]2C[C@@]3(C)CCC[C@H](C)[C@]3(O)C[C@H]12 [RACEMOSALACTONE A]
- IC50 (A549): 1.51 µg/mL (≈ 6.03 µM)
- IC50 (HepG2): 2.76 µg/mL (≈ 11 µM)
- IC50 (HT-1080): 1.88 µg/mL (≈ 7.51 µM)

Structure (SMILES): C[C@@H]1C(=O)O[C@@H]2C[C@@]3(C)CCC[C@]4(CO4)[C@@H]3C[C@H]12
- IC50 (A549): > 50 µg/mL
- IC50 (HepG2): > 50 µg/mL
- IC50 (HT-1080): > 50 µg/mL

Structure (SMILES): C=C1C(=O)O[C@@H]2C[C@@]3(C)CCC[C@H](C)[C@@]34O[C@H]4[C@H]12
- IC50 (A549): 1.59 µg/mL (≈ 6.4 µM)
- IC50 (HepG2): 2.73 µg/mL (≈ 11 µM)
- IC50 (HT-1080): 1.32 µg/mL (≈ 5.32 µM)

Structure (SMILES): C=C1C(=O)O[C@@H]2C[C@@]3(C)CCC[C@]4(CO4)[C@@H]3C[C@H]12
- IC50 (A549): 2.65 µg/mL (≈ 10.7 µM)
- IC50 (HepG2): 3.78 µg/mL (≈ 15.2 µM)
- IC50 (HT-1080): 3.51 µg/mL (≈ 14.1 µM)

Structure (SMILES): C[C@@H]1CCC[C@]2(C)C[C@@H]3OC(=O)C(CO)=C3C=C12 [MACROPHYLLILACTONE E]
- IC50 (A549): 16.2 µg/mL (≈ 65.3 µM)
- IC50 (HepG2): 31.2 µg/mL (≈ 126 µM)
- IC50 (HT-1080): 28.5 µg/mL (≈ 115 µM)

Structure (SMILES): C=C1C[C@H](O)C[C@]2(C)C[C@H]3OC(=O)[C@H](C)[C@H]3C[C@@H]12
- IC50 (A549): > 50 µg/mL
- IC50 (HepG2): > 50 µg/mL
- IC50 (HT-1080): > 50 µg/mL

Structure (SMILES): C=C1C(=O)O[C@@H]2C[C@@]3(C)CCCC(=C)[C@]3(O)C[C@H]12 [TELEKIN]
- IC50 (A549): 4.27 µg/mL (≈ 17.2 µM)
- IC50 (HepG2): 8.14 µg/mL (≈ 32.8 µM)
- IC50 (HT-1080): 3.5 µg/mL (≈ 14.1 µM)

Structure (SMILES): C=C1C(=O)O[C@@H]2C[C@@]3(C)CCC[C@H](C)C3=C[C@H]12 [HELENINE]
- inhibition (HUVEC [1]): Active
- IC50 (HUVEC [2]): 2.4 µg/mL (≈ 10.3 µM)
- IC50 (A549): 0.55 µg/mL (≈ 2.37 µM)
- IC50 (HepG2): 1.3 µg/mL (≈ 5.6 µM)
- IC50 (HT-1080): 0.696 µg/mL (≈ 3 µM)

Structure (SMILES): C[C@H]1CCC[C@]2(C)C[C@H]3OC(=O)[C@](C)(O)[C@H]3C=C12
- IC50 (A549): > 50 µg/mL
- IC50 (HepG2): > 50 µg/mL
- IC50 (HT-1080): > 50 µg/mL

Structure (SMILES): C=C1C[C@H](O)C[C@]2(C)C[C@H]3OC(=O)[C@](C)(O)[C@H]3C[C@@H]12 [RACEMOSALACTONE D]
- IC50 (A549): > 50 µg/mL
- IC50 (HepG2): > 50 µg/mL
- IC50 (HT-1080): > 50 µg/mL

Structure (SMILES): C[C@@H]1C(=O)O[C@@H]2C[C@@]3(C)CCC[C@H](C)C3=C[C@H]12
- IC50 (A549): 24.8 µg/mL (≈ 106 µM)
- IC50 (HepG2): > 50 µg/mL
- IC50 (HT-1080): > 50 µg/mL

Structure (SMILES): C[C@@H]1C(=O)O[C@@H]2C[C@@]3(C)CCC[C@H](C)[C@@]34O[C@H]4[C@H]12 [DIHYDROEPOXYALANTOLACTONE]
- IC50 (A549): 16.2 µg/mL (≈ 64.8 µM)
- IC50 (HepG2): 25.3 µg/mL (≈ 101 µM)
- IC50 (HT-1080): 17.4 µg/mL (≈ 69.5 µM)

Now from value to compound, other results behind:

- IC50 (A549): 0.38 µg/mL (≈ 1.64 µM)
- IC50 (HepG2): 1.77 µg/mL (≈ 7.62 µM)
- IC50 (HT-1080): 0.795 µg/mL (≈ 3.42 µM)
Structure (SMILES): C=C1C(=O)O[C@@H]2C[C@@]3(C)CCCC(=C)[C@@H]3C[C@H]12 [ISOALANTOLACTONE]
- inhibition (HUVEC [1]): Active
- IC50 (HUVEC [2]): 2.5 µg/mL (≈ 10.8 µM)

- IC50 (A549): > 50 µg/mL
- IC50 (HepG2): > 50 µg/mL
- IC50 (HT-1080): > 50 µg/mL
Structure (SMILES): C[C@@H]1C2=C[C@H]3[C@@H](C[C@@]2(C)CC[C@@H]1O)OC(=O)[C@@H]3C

- IC50 (A549): > 50 µg/mL
- IC50 (HepG2): > 50 µg/mL
- IC50 (HT-1080): > 50 µg/mL
Structure (SMILES): C=C1C[C@H](O)C[C@]2(C)C[C@H]3OC(=O)[C@@H](C)[C@H]3C[C@@H]12

- IC50 (A549): 24.8 µg/mL (≈ 99.1 µM)
- IC50 (HepG2): 26.1 µg/mL (≈ 104 µM)
- IC50 (HT-1080): 20.1 µg/mL (≈ 80.3 µM)
Structure (SMILES): C[C@@H]1C(=O)O[C@@H]2C[C@@]3(C)C[C@@H](O)C[C@H](C)C3=C[C@H]12

- IC50 (A549): 37.3 µg/mL (≈ 124 µM)
- IC50 (HepG2): > 50 µg/mL
- IC50 (HT-1080): > 50 µg/mL
Structure (SMILES): C[C@@H]1C2=C[C@H]3[C@@H](C[C@@]2(C)CC[C@@H]1O)OC(=O)[C@@]3(O)CCl [RACEMOSALACTONE B]

- IC50 (A549): 38.6 µg/mL (≈ 154 µM)
- IC50 (HepG2): > 50 µg/mL
- IC50 (HT-1080): > 50 µg/mL
Structure (SMILES): C[C@H]1C(=O)O[C@@H]2CC3=C[C@@H](O)C[C@H](C)[C@@]3(C)C[C@@H]21 [RACEMOSALACTONE E]

- IC50 (A549): 0.54 µg/mL (≈ 1.62 µM)
- IC50 (HepG2): 0.14 µg/mL (≈ 0.419 µM)
- IC50 (HT-1080): 0.15 µg/mL (≈ 0.449 µM)
Structure (SMILES): CO[C@@]12[C@H](COC(N)=O)C3=C(C(=O)C(C)=C(N)C3=O)N1C[C@@H]1N[C@@H]12 [MITOMYCIN]

- IC50 (A549): 22.5 µg/mL (≈ 90.8 µM)
- IC50 (HepG2): > 50 µg/mL
- IC50 (HT-1080): > 50 µg/mL
Structure (SMILES): CC1=C2C[C@@H]3[C@H](C)C(=O)O[C@@H]3C[C@@]2(C)CCC1=O
